Usually EC50 stands for the concentration giving half of the maximal effect.

Drawing on PubChem BioAssay AID2608 (Broad Institute, 2010), this text covers EC50 for 14 compounds.

This experiment deals with BJeLR fibroblasts viability, alamar blue fluorescence, 48 h. Nature of the experiment: BJeLR fibroblast killing, alamar blue viability – cell-based, alamar blue fluorescence, 48 h, powder samples, dose response (AID 2608). Put shortly: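 Material: BJ fibroblasts transformed with hTERT, SV40 LT/ST and HRASV12; Quantity: 1000 cells per well; Dosing: 2-fold compound dilution series, 0.01–5.33 µg/mL final; Schedule: 48 h exposure, 37 °C, 5% CO2, ~16 h alamar blue; Measured by: alamar blue fluorescence at 544/590 nm.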
A general note: Alamar Blue is a resazurin reagent that responds to reducing activity.
Regarding `O=C(CCl)N=c1sccn1Cc1ccccc1Cl`, the EC50 is 149 nM. With `COC(=O)[C@@H]1Cc2c([nH]c3ccccc23)C(C)(C)N1C(=O)CCl`, the EC50 is 475 nM. With `COc1ccc(CN(CCC(c2ccccc2)c2ccc(OC(C)C)cc2)C(=O)CCl)cc1OC` (centres undefined), the EC50 was 642 nM. On to `Cc1ccc(C2CC(c3cccs3)=NN2C(=O)CCl)cc1` (centres undefined), for which the EC50 was 776 nM.

Consider `C=CCOc1ccccc1CN(C(=O)CCl)c1ccc2c(c1)OCO2`, for which the EC50 is 855 nM. Consider `COc1ccc(C(C(=O)NC2CCCCC2)N(C(=O)CCl)c2cccc(Cl)c2)cc1` (centres undefined), for which the 50% effective concentration (EC50) was 171 nM. For the compound `CCOc1ccc(Nc2nc(N)nc(CCl)n2)cc1`, the 50% effective concentration (EC50) was 226 nM. For `Nc1nc(CCl)nc(Nc2ccc3ccccc3c2)n1`, the EC50 is 85 nM. The result for `CCCCCCCN(C(=O)CCl)c1cccc(C)c1` reads 119 nM; that for `COc1cccc(N(C(=O)CCl)C(C(=O)NCCc2ccccc2)c2cccs2)c1` (centres undefined), 168 nM; that for `COc1ccc(C(C(=O)NC2CCCCC2)N(C(=O)CCl)c2ccc(C)cc2)cc1` (centres undefined), 161 nM. As for `COc1ccc(N(C(=O)CCl)C(C(=O)NCCc2ccccc2)c2cccs2)cc1` (centres undefined), the EC50 is 217 nM. Regarding `Cc1ccc(N(C(=O)CCl)C(C(=O)NC2CCCCC2)c2cccnc2)cc1C` (centres undefined), the EC50 is 160 nM.

As to `COc1ccc(N(C(=O)CCl)C(C(=O)NCCc2ccccc2)c2cccs2)cc1Cl` (centres undefined), the half-maximal effective concentration (EC50) is 26 nM.
